According to ChEMBL document CHEMBL4257518, “Inhibition of O-GlcNAc transferase (OGT) by peptidic hybrids” (Medchemcomm, 2018):
Activity calls are given as the source filed them. The calls are words filed in the database; no cut-off is given here. Side chains are listed from the residue outwards. Peptide text beside a SMILES is read from it. * marks the point of attachment. X3 = O=c1ccn([C@@H]2O[C@H](COCCOCCN*)[C@@H](O)[C@H]2O)c(=O)[nH]1; X2 = O=c1ccn([C@@H]2O[C@H](COCCN*)[C@@H](O)[C@H]2O)c(=O)[nH]1; X1 = O=c1ccn([C@@H]2O[C@H](CN*)[C@@H](O)[C@H]2O)c(=O)[nH]1; X4 = O=C(c1cc(=O)[nH]c2ccccc12)*; 4Amb = NCc1ccc(C(=O)O)cc1

Legend:
[1] = molecular target: T1, UDP-N-acetylglucosamine--peptide N-acetylglucosaminyltransferase 110 kDa subunit (Homo sapiens, UniProt O15294); assay: Inhibition of OGT (unknown origin) using UDP-GlcNAc as substrate measured after 2 hrs by UDP-Glo luminescence assay
T1 sequence (O15294 whole entry): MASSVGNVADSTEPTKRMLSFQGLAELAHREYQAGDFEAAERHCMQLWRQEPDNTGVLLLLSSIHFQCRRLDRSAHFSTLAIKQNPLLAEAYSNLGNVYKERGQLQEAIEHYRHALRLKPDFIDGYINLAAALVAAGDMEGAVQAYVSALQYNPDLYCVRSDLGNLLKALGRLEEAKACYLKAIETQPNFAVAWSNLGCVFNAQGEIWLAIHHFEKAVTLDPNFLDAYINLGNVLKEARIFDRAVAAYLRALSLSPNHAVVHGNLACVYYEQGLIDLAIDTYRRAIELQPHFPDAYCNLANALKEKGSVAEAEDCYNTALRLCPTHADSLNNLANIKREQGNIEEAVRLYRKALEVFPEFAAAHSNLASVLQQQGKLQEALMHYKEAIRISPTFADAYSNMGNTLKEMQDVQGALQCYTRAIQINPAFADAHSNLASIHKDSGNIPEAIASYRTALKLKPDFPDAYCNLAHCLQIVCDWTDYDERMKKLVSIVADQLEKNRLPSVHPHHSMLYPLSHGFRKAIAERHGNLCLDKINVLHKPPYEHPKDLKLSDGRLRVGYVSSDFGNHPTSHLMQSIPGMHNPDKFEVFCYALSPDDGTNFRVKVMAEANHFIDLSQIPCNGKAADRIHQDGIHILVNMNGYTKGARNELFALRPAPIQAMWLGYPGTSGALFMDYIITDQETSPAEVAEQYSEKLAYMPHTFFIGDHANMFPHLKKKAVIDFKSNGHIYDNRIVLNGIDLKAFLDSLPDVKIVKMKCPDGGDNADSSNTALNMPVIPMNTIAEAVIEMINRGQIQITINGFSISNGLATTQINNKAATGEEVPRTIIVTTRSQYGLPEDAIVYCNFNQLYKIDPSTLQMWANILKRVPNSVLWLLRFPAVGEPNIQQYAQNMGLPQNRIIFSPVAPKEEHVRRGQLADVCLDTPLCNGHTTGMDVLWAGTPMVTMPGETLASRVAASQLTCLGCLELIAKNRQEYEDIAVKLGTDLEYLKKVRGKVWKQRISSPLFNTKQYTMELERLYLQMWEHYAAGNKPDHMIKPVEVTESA

[2] = molecular target: T2, UDP-N-acetylglucosamine--peptide N-acetylglucosaminyltransferase 110 kDa subunit (Homo sapiens) (UniProt O15294); assay: Inhibition of OGT (unknown origin) at 1 mM using UDP-GlcNAc as substrate measured after 2 hrs by UDP-Glo luminescence assay relative to control
T2 sequence (whole entry): T1 sequence (O15294 whole entry)
Procedure, shortened: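 Single-point OGT inhibition at 1 mM, read by UDP-Glo glycosyltransferase assay (UDP released from UDP-GlcNAc donor).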

[3] = molecular target: T2, UDP-N-acetylglucosamine--peptide N-acetylglucosaminyltransferase 110 kDa subunit (Homo sapiens); assay: Competitive inhibition of OGT (unknown origin) at 0.5 mM in presence of RBL_2_410_422 peptide by microarray analysis
Procedure, shortened: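 Peptide microarray with immobilized RBL-2_410–422 as OGT acceptor; inhibitor peptide present at 0.5 mM, water in parallel control. O-GlcNAcylation followed in real time by FITC-labelled antibody binding to O-GlcNAcylated RBL-2_410–422.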

Molecule	inhibition [2] [%]	also measured
CC(C)[C@H](NC(=O)[C@@H](N)CS)C(=O)N[C@H](C(=O)N1CCC[C@H]1C(=O)N[C@H](C(=O)N[C@@H](CCC(=O)NCCOC[C@H]1O[C@@H](n2ccc(=O)[nH]c2=O)[C@H](O)[C@@H]1O)C(=O)N[C@H](C(=O)N[C@@H](C)C(N)=O)[C@@H](C)O)C(C)C)[C@@H](C)O (H-CVTPVE(X2)TA-NH2)		IC50 [1]: > 1000 µM
CC(C)[C@H](NC(=O)[C@@H](N)CS)C(=O)N[C@H](C(=O)N1CCC[C@H]1C(=O)N[C@H](C(=O)N[C@@H](CCC(=O)NC[C@H]1O[C@@H](n2ccc(=O)[nH]c2=O)[C@H](O)[C@@H]1O)C(=O)N[C@H](C(=O)N[C@@H](C)C(N)=O)[C@@H](C)O)C(C)C)[C@@H](C)O (H-CVTPVE(X1)TA-NH2)		IC50 [1]: 297 µM
H-RVPSAQS-NH2		IC50 [1]: 193 µM
COc1ccc(CNC(=O)c2cc(=O)[nH]c3ccccc23)cc1OC	90	
O=C(O)CCNC(=O)c1cc(=O)[nH]c2ccccc12	90	
CC(C)[C@H](NC(=O)[C@@H](N)CS)C(=O)N[C@H](C(=O)N1CCC[C@H]1C(=O)N[C@H](C(=O)N[C@@H](CCCCNC(=O)c1ccc(CNC(=O)c2cc(=O)[nH]c3ccccc23)cc1)C(=O)N[C@H](C(=O)N[C@@H](C)C(N)=O)[C@@H](C)O)C(C)C)[C@@H](C)O (H-CVTPVK([4Amb-X4])TA-NH2)		IC50 [1]: 117 µM
O=C(O)CNC(=O)c1cc(=O)[nH]c2ccccc12	90	
H-CVTPVATA-NH2		IC50 [1]: 385 µM
CC(C)[C@H](NC(=O)[C@@H](N)CCCNC(=N)N)C(=O)N1CCC[C@H]1C(=O)N[C@@H](CO)C(=O)N[C@@H](CCC(=O)NCCOC[C@H]1O[C@@H](n2ccc(=O)[nH]c2=O)[C@H](O)[C@@H]1O)C(=O)N[C@@H](CCC(N)=O)C(=O)N[C@@H](CO)C(N)=O (H-RVPSE(X2)QS-NH2)		IC50 [1]: > 1000 µM
Nc1ccc(CNC(=O)c2cc(=O)[nH]c3ccccc23)cc1	90	
CC(C)[C@H](NC(=O)[C@@H](N)CCCNC(=N)N)C(=O)N1CCC[C@H]1C(=O)N[C@@H](CO)C(=O)N[C@@H](CCC(=O)NC[C@H]1O[C@@H](n2ccc(=O)[nH]c2=O)[C@H](O)[C@@H]1O)C(=O)N[C@@H](CCC(N)=O)C(=O)N[C@@H](CO)C(N)=O (H-RVPSE(X1)QS-NH2)		IC50 [1]: > 1000 µM
CCOC(=O)C1CCC(CNC(=O)c2cc(=O)[nH]c3ccccc23)CC1 (stereo unspecified)	90	
COc1ccc(CNC(=O)c2cc(=O)[nH]c3ccccc23)cc1	90	
CC(C)(C)OC(=O)CCNC(=O)c1cc(=O)[nH]c2ccccc12	90	
H-KENSPCVTPVATA-OH		inhibition [3]: Active
Nc1ccccc1CNC(=O)c1cc(=O)[nH]c2ccccc12	90	
O=C(O)CCNC(=O)c1ccc(NC(=O)c2cc(=O)[nH]c3ccccc23)cc1	90	
CC(C)[C@H](NC(=O)[C@@H](N)CS)C(=O)N[C@H](C(=O)N1CCC[C@H]1C(=O)N[C@H](C(=O)N[C@@H](CCC(=O)NCCOCCOC[C@H]1O[C@@H](n2ccc(=O)[nH]c2=O)[C@H](O)[C@@H]1O)C(=O)N[C@H](C(=O)N[C@@H](C)C(N)=O)[C@@H](C)O)C(C)C)[C@@H](C)O (H-CVTPVE(X3)TA-NH2)		IC50 [1]: 493 µM
CCNC(=O)CCNC(=O)c1ccc(NC(=O)c2cc(=O)[nH]c3ccccc23)cc1	90	

More lines, main results first:

inhibition [2] [%]	Molecule	also measured
90	CCOC(=O)CCCNC(=O)c1cc(=O)[nH]c2ccccc12	
90	O=C(NCc1ccccc1Cl)c1cc(O)nc2ccccc12	
90	CCOC(=O)c1ccc(CNC(=O)c2cc(=O)[nH]c3ccccc23)cc1	
90	CC(C)(C)OC(=O)CNC(=O)c1cc(=O)[nH]c2ccccc12	
90	CCc1nnc(NC(=O)c2cc(=O)[nH]c3ccccc23)s1	
90	O=C(NCc1ccc2c(c1)OCCO2)c1cc(=O)[nH]c2ccccc12	
90	O=C(NCc1ccccc1)c1cc(O)nc2ccccc12	
90	NS(=O)(=O)c1ccc(CNC(=O)c2cc(O)nc3ccccc23)cc1	
90	O=C(NCC1CCC(C(=O)O)CC1)c1cc(=O)[nH]c2ccccc12 (stereo unspecified)	
90	O=C(O)c1ccc(CNC(=O)c2cc(=O)[nH]c3ccccc23)cc1	
90	O=C(O)c1cc(O)nc2ccccc12	
90	O=C(O)CCCNC(=O)c1cc(=O)[nH]c2ccccc12	
